Activity calls are given as the source filed them.
Key:
Type in all cases: functional
[1] = test system: Candida albicans; experiment: Antimicrobial activity against Candida albicans MTCC 227 at MIC after 48 hrs by agar diffusion method
Outline: (§1)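 Fungal spore suspensions in sterile distilled water were adjusted to 10⁶ cfu/mL, and 0.1 mL was spread on Sabouraud dextrose agar. 6 mm wells were filled with 0.1 mL of compound dilution in DMSO (1% DMSO; DMSO-only control). Plates were incubated 48 h at 28 ± 0.2 °C, and inhibition zones were measured in mm. MIC was the lowest concentration completely inhibiting growth.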

[2] = test system: Serratia marcescens; experiment: Antimicrobial activity against Serratia marcescens MTCC 86 after 24 hrs; settings: MTCC 86, 24 h
Outline: (§2)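 Agar well diffusion on Mueller Hinton agar seeded with 0.1 mL of a 10⁵ cfu/mL bacterial suspension in 0.85% sterile saline. 6 mm wells received 0.1 mL of each compound dilution in DMSO (1% DMSO; DMSO alone as control). Plates were incubated 24 h at 37 ± 0.5 °C. Read-out was zone of inhibition in mm. MIC was taken as the lowest concentration giving complete growth inhibition.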

[3] = test system: Escherichia coli; experiment: Antimicrobial activity against Escherichia coli MTCC 1650 after 24 hrs; settings: MTCC 1650, 24 h; outline: as §2
[4] = test system: Candida albicans; experiment: Antimicrobial activity against Candida albicans MTCC 227 after 48 hrs; settings: MTCC 227, 48 h; outline: as §1
[5] = test system: Trichoderma viride; experiment: Antimicrobial activity against Trichoderma viride MTCC 167 at MIC after 48 hrs by agar diffusion method; outline: as §1
[6] = test system: Aspergillus flavus; experiment: Antimicrobial activity against Aspergillus flavus MTCC 2501 at MIC after 48 hrs by agar diffusion method; outline: as §1
[7] = test system: Aspergillus niger; experiment: Antimicrobial activity against Aspergillus niger MTCC 1781 at MIC after 48 hrs by agar diffusion method; outline: as §1
[8] = test system: Serratia marcescens; experiment: Antimicrobial activity against Serratia marcescens MTCC 86 at MIC after 24 hrs by agar diffusion method; outline: as §2
[9] = test system: Aspergillus niger; experiment: Antimicrobial activity against Aspergillus niger MTCC 1781 after 48 hrs; settings: MTCC 1781, 48 h; outline: as §1
[10] = test system: Bacillus subtilis; experiment: Antimicrobial activity against Bacillus subtilis MTCC 1789 after 24 hrs; settings: MTCC 1789, 24 h; outline: as §2
[11] = test system: Trichoderma viride; experiment: Antimicrobial activity against Trichoderma viride MTCC 167 after 48 hrs; settings: MTCC 167, 48 h; outline: as §1
[12] = test system: Aspergillus flavus; experiment: Antimicrobial activity against Aspergillus flavus MTCC 2501 after 48 hrs; settings: MTCC 2501, 48 h; outline: as §1
[13] = test system: Penicillium chrysogenum; experiment: Antimicrobial activity against Penicillium chrysogenum MTCC 1996 at MIC after 48 hrs by agar diffusion method; outline: as §1
[14] = test system: Escherichia coli; experiment: Antimicrobial activity against Escherichia coli MTCC 1650 at MIC after 24 hrs by agar diffusion method; outline: as §2
[15] = test system: Pseudomonas aeruginosa; experiment: Antimicrobial activity against Pseudomonas aeruginosa MTCC 2488 after 24 hrs; settings: MTCC 2488, 24 h; outline: as §2
[16] = test system: Proteus vulgaris; experiment: Antimicrobial activity against Proteus vulgaris MTCC 1771 after 24 hrs; settings: MTCC 1771, 24 h; outline: as §2
[17] = test system: Staphylococcus aureus; experiment: Antimicrobial activity against Staphylococcus aureus MTCC 96 at MIC after 24 hrs by agar diffusion method; outline: as §2
[18] = test system: Klebsiella pneumoniae; experiment: Antimicrobial activity against Klebsiella pneumoniae NCIM 2957 after 24 hrs; settings: NCIM 2957, 24 h; outline: as §2
[19] = test system: Bacillus subtilis; experiment: Antimicrobial activity against Bacillus subtilis MTCC 1789 at MIC after 24 hrs by agar diffusion method; outline: as §2
[20] = test system: Priestia megaterium; experiment: Antimicrobial activity against Bacillus megaterium MTCC 1684 at MIC after 24 hrs by agar diffusion method; outline: as §2
[21] = test system: Priestia megaterium; experiment: Antimicrobial activity against Bacillus megaterium MTCC 1684 after 24 hrs; settings: MTCC 1684, 24 h; outline: as §2
[22] = test system: Staphylococcus aureus; experiment: Antimicrobial activity against Staphylococcus aureus MTCC 96 after 24 hrs; settings: MTCC 96, 24 h; outline: as §2
[23] = test system: Penicillium chrysogenum; experiment: Antimicrobial activity against Penicillium chrysogenum MTCC 1996 after 48 hrs; settings: MTCC 1996, 48 h; outline: as §1
[24] = test system: Proteus vulgaris; experiment: Antimicrobial activity against Proteus vulgaris MTCC 1771 at MIC after 24 hrs by agar diffusion method; outline: as §2
[25] = test system: Klebsiella pneumoniae; experiment: Antimicrobial activity against Klebsiella pneumoniae NCIM 2957 at MIC after 24 hrs by agar diffusion method; outline: as §2

Nc1n[nH]c2nc3scc(-c4cc(Cl)cc(I)c4O)n3c(=O)c12
250 µg/mL: MIC [4] | MIC [9] | MIC [11] | MIC [12] | MIC [23]
14 mm: inhibition zone (IZ) [13] | inhibition zone (IZ) [19]
inactive: inhibition zone (IZ) [1] | inhibition zone (IZ) [6] | inhibition zone (IZ) [7] | inhibition zone (IZ) [8] | inhibition zone (IZ) [14] | inhibition zone (IZ) [20]
16 mm: inhibition zone (IZ) [17]
21 mm: inhibition zone (IZ) [5]
50 µg/mL: MIC [2] | MIC [3] | MIC [10] | MIC [15] | MIC [16] | MIC [18] | MIC [21] | MIC [22]

Nc1n[nH]c2nc3scc(-c4ccc(Br)cc4)n3c(=O)c12
inactive: inhibition zone (IZ) [8] | inhibition zone (IZ) [24] | inhibition zone (IZ) [25] | inhibition zone (IZ) [19] | inhibition zone (IZ) [20]
250 µg/mL: MIC [4] | MIC [9] | MIC [11] | MIC [12] | MIC [23]
10 mm: inhibition zone (IZ) [1] | inhibition zone (IZ) [6] | inhibition zone (IZ) [7]
15 mm: inhibition zone (IZ) [13]
14 mm: inhibition zone (IZ) [14]
27 mm: inhibition zone (IZ) [5]
18 mm: inhibition zone (IZ) [17]
50 µg/mL: MIC [2] | MIC [3] | MIC [10] | MIC [15] | MIC [16] | MIC [18] | MIC [21] | MIC [22]

Nc1n[nH]c2nc3scc(-c4cc(Cl)cc(Br)c4O)n3c(=O)c12
26 mm: inhibition zone (IZ) [5]
28 mm: inhibition zone (IZ) [13]
9 mm: inhibition zone (IZ) [25]
50 µg/mL: MIC [2] | MIC [3] | MIC [10] | MIC [15] | MIC [16] | MIC [18] | MIC [21] | MIC [22]
15 mm: inhibition zone (IZ) [8]
250 µg/mL: MIC [4] | MIC [9] | MIC [11] | MIC [12] | MIC [23]
inactive: inhibition zone (IZ) [7] | inhibition zone (IZ) [24] | inhibition zone (IZ) [19] | inhibition zone (IZ) [20]
16 mm: inhibition zone (IZ) [1] | inhibition zone (IZ) [17]
11 mm: inhibition zone (IZ) [6] | inhibition zone (IZ) [14]
